Active and inactive are the calls of the source. No cut-off for these calls is given here.
Legend:
[1] = biological target: T1, DNA topoisomerase 1 (Homo sapiens) (UniProt P11387); experiment: Inhibition of human recombinant topoisomerase 1-mediated 117 bp DNA cleavage at 0.1 to 100 uM by agarose gel electrophoresis; details: in the assay text read “denaturing PAGE” for “agarose gel electrophoresis”
T1 sequence (whole entry): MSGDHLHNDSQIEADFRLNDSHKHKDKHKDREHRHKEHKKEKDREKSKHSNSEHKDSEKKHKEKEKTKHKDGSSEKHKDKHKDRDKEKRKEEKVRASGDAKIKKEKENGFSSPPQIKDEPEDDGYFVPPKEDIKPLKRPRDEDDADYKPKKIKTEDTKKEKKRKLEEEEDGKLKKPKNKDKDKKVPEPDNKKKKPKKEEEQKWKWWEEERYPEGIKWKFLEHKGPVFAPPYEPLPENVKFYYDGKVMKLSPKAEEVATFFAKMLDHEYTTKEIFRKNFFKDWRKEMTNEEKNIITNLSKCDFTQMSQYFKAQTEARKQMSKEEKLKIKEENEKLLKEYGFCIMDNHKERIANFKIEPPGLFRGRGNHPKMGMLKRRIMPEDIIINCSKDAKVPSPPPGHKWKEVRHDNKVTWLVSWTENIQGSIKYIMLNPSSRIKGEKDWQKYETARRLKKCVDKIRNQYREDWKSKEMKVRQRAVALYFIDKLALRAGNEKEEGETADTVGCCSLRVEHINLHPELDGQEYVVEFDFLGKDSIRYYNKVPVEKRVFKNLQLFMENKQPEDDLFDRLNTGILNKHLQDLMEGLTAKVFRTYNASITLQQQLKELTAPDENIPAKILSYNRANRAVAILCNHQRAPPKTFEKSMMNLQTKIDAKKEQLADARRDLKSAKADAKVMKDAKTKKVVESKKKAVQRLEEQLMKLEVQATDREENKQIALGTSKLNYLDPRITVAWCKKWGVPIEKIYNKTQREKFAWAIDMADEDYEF
How it was run: (§1)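 Human recombinant Top1 was purified from baculovirus. Compound was tested at 0.1, 1, 10 and 100 μM for 20 min at 25 °C. Reactions were stopped with SDS (0.5% final) and run on 20% denaturing PAGE with phosphoimager read-out. Activity was graded semiquantitatively.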

[2] = biological target: Tyrosyl-DNA phosphodiesterase 1 (Homo sapiens, UniProt Q9NUW8); experiment: Inhibition of recombinant TDP1(unknown origin) using 5'-[32P]-single stranded N14Y DNA oligonucleotide after 15 mins by […]
Sequence of Tyrosyl-DNA phosphodiesterase 1 (Q9NUW8 whole entry): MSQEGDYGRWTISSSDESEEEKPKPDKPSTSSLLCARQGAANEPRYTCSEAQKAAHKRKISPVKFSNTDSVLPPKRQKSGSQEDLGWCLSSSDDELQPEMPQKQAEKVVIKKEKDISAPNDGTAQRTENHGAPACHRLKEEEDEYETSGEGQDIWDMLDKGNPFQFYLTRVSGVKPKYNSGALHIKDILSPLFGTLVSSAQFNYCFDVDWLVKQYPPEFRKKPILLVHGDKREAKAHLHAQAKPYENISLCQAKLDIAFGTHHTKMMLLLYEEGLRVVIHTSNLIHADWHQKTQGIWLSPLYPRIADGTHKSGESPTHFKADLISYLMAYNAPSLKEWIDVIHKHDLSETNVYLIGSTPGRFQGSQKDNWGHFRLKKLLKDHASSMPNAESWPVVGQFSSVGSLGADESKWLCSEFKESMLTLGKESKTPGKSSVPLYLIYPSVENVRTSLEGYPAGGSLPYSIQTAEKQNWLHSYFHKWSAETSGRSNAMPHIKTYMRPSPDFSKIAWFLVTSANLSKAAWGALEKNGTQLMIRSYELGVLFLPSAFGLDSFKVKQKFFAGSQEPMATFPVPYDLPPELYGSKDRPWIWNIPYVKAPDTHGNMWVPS
How it was run: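 A 5′-32P-labeled single-stranded oligonucleotide with 3′ phosphotyrosine (N14Y) was incubated with 5 pM recombinant TDP1 for 15 min at room temperature. Loss of the N14P product band on the gel marks inhibition.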

[3] = Growth inhibition of human SF539 cells after 48 hrs by SRB assay; assay type: functional; details: SF-539, 48 h
How it was run: (§2)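 NCI60 screen. Cells were exposed to 100, 10, 1, 0.1 and 0.01 μM for 48 h, then stained with sulforhodamine B and read by optical density. Percent growth relative to control was plotted against log concentration. […] Where a standard error is given, values are the mean of two determinations.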

[4] = biological target: T1, DNA topoisomerase 1 (Homo sapiens); experiment: Inhibition of human recombinant topoisomerase 1-mediated 117 bp DNA cleavage by agarose gel electrophoresis; details: in the assay text read “denaturing PAGE” for “agarose gel electrophoresis”; how it was run: as §1
DU-145 = experiment: Growth inhibition of human DU145 cells after 48 hrs by SRB assay; assay type: functional; details: DU-145, 48 h; how it was run: as §2
HOP-62 = experiment: Growth inhibition of human HOP62 cells after 48 hrs by SRB assay; assay type: functional; details: HOP-62, 48 h; how it was run: as §2
MCF7 = experiment: Growth inhibition of human MCF7 cells after 48 hrs by SRB assay; assay type: functional; details: MCF7, 48 h; how it was run: as §2
[5] = Growth inhibition of human UACC62 cells after 48 hrs by SRB assay; assay type: functional; details: UACC-62, 48 h; how it was run: as §2
SN12C = experiment: Growth inhibition of human SN12C cells after 48 hrs by SRB assay; assay type: functional; how it was run: as §2
[6] = Growth inhibition of human OVCAR3 cells after 48 hrs by SRB assay; assay type: functional; details: OVCAR-3, 48 h; how it was run: as §2
HCT-116 = experiment: Growth inhibition of human HCT116 cells after 48 hrs by SRB assay; assay type: functional; details: HCT-116, 48 h; how it was run: as §2

SMILES | inhibition [1] | inhibition [2] | GI50 [3] [nM] | inhibition [4] | GI50 (DU-145) [nM] | GI50 (HOP-62) [nM] | IC50 [2] [nM] | GI50 (MCF7) [nM] | GI50 [5] [nM] | GI50 (SN12C) [nM] | GI50 [6] [nM] | GI50 (HCT-116) [nM]
CCNCCCOc1cc2c3c(n(CCCN4CCOCC4)c(=O)c2cc1OC)-c1cc2c(cc1C3=O)OCO2 | Active | Dose-dependent effect | – | – | – | – | – | – | – | – | – | –
COc1cc2c3c(n(CCCNCCO)c(=O)c2cc1OC)-c1cc2c(cc1C3=O)OCO2 [LMP-744] | – | – | 40 | – | – | – | – | – | – | – | – | –
C=CCOc1cc2c3c(n(CCCN4CCOCC4)c(=O)c2cc1OC)-c1cc2c(cc1C3=O)OCO2 | – | – | 10 | inactive | < 10 | < 10 | > 111000 | < 10 | < 10 | < 10 | 300 | –
COc1cc2c(=O)n(CCCN3CCOCC3)c3c(c2cc1OCCCN1CCOCC1)C(=O)c1cc2c(cc1-3)OCO2 | – | – | 100 | Active | 20 | 30 | > 111000 | 20 | 200 | 100 | 700 | 100
COc1cc2c(=O)n(CCCN3CCOCC3)c3c(c2cc1OCCCN)C(=O)c1cc2c(cc1-3)OCO2 | – | – | 200 | inactive | 300 | 300 | – | – | 300 | 300 | 400 | –
COc1cc2c(=O)n(CCCN3CCOCC3)c3c(c2cc1OCCCN1CCCC1)C(=O)c1cc2c(cc1-3)OCO2 | Active | – | 200 | – | 40 | – | – | 100 | 300 | – | 1200 | –
COc1cc2c(=O)n(CCCN3CCOCC3)c3c(c2cc1O)C(=O)c1cc2c(cc1-3)OCO2 | – | – | 300 | Active | 300 | 300 | – | 100 | 300 | 200 | 900 | 390
COc1cc2c(=O)n(CCCN3CCOCC3)c3c(c2cc1OCCCN1CCN(C)CC1)C(=O)c1cc2c(cc1-3)OCO2 | Active | Dose-dependent effect | – | – | – | – | > 111000 | – | – | – | – | –
COC(=O)COc1cc2c3c(n(CCCN4CCOCC4)c(=O)c2cc1OC)-c1cc2c(cc1C3=O)OCO2 | – | – | 100 | Active | 900 | 100 | > 111000 | 400 | 1000 | 800 | 5800 | 1100
COc1cc2c(=O)n(CCCN3CCOCC3)c3c(c2cc1OCCCN1CCCCC1)C(=O)c1cc2c(cc1-3)OCO2 | Active | Dose-dependent effect | 30 | – | 200 | 300 | – | 40 | 9600 | 400 | 5400 | 1100
COc1cc2c(=O)n(CCCN3CCOCC3)c3c(c2cc1OCCCN(C)C)C(=O)c1cc2c(cc1-3)OCO2 | Active | Dose-dependent effect | – | – | – | – | – | – | – | – | – | –
COc1cc2c(=O)n(CCCN3CCOCC3)c3c(c2cc1OCC(=O)NN)C(O)c1cc2c(cc1-3)OCO2 (configuration not stated) | – | – | – | inactive | – | – | > 111000 | – | – | – | – | –
COc1cc2c3c(n(C)c(=O)c2cc1OC)-c1cc2c(cc1C3=O)OCO2 | – | – | – | – | 37000 | 1300 | – | – | 4200 | 68000 | 73000 | 35000
